How the values were obtained:
[1] = Cytotoxicity against human HEK293 cells assessed as reduction in cell viability after 48 hrs by Alamar blue assay; type: cell-based
Method in brief: (§1)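 Alamar Blue viability read-out. Human liver (THLE-3) and kidney (HEK 293) cells incubated with compound for 48 h. Tested in dose-response to derive CC50.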

[2] = target: T1, Tyrosine-protein phosphatase non-receptor type 2 (Homo sapiens, UniProt P17706); assay: Inhibition of human PTPN2 expressed in Escherichia coli Rosetta 2 (DE3) using pNPP as substrate after 45 mins by spectrophotometric method
T1 sequence (P17706 whole entry): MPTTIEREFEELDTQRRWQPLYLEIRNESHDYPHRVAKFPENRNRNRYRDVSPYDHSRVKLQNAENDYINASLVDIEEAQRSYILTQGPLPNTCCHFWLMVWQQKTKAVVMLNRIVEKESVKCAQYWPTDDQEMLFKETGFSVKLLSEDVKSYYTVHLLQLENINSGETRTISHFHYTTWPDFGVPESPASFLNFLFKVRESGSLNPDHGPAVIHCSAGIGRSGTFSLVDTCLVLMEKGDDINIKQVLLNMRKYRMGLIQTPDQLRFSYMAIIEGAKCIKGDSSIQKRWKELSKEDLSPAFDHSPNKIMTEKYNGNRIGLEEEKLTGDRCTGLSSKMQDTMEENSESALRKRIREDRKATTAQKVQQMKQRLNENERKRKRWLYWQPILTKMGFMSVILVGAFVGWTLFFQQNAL

E. coli GroEL/ES [3] = target: T2, E. coli GroEL/ES (Escherichia coli, UniProt P0A6F5); assay: Inhibition of Escherichia coli GroEL expressed in Escherichia coli DH5alpha/Escherichia coli GroES expressed in Escherichia coli BL21 (DE3) assessed as reduction in GroEL/GroES-mediated denatured rhodanese refolding by measuring rhodanese enzyme activity after 45 mins by Fe(SCN)3 dye based spectrometric analysis
[4] = test system: Mycobacterium tuberculosis; assay: Antitubercular activity against Mycobacterium tuberculosis H37Rv after 5 days at 200 uM relative to control; type: functional; conditions: 120 h
Method in brief: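 M. tuberculosis grown in liquid culture with compound at a fixed 200 μM for 5 days. Growth inhibition expressed as percent of control.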

[5] = test system: Mycobacterium tuberculosis; assay: Antitubercular activity against Mycobacterium tuberculosis H37Rv after 5 days; type: functional, organism-based; conditions: 120 h
[6] = target: T3, Tyrosine-protein phosphatase non-receptor type 1 (Homo sapiens, UniProt P18031); assay: Inhibition of human PTPN1 expressed in Escherichia coli Rosetta 2 (DE3) using pNPP as substrate after 45 mins by spectrophotometric method
T3 sequence (P18031 whole entry): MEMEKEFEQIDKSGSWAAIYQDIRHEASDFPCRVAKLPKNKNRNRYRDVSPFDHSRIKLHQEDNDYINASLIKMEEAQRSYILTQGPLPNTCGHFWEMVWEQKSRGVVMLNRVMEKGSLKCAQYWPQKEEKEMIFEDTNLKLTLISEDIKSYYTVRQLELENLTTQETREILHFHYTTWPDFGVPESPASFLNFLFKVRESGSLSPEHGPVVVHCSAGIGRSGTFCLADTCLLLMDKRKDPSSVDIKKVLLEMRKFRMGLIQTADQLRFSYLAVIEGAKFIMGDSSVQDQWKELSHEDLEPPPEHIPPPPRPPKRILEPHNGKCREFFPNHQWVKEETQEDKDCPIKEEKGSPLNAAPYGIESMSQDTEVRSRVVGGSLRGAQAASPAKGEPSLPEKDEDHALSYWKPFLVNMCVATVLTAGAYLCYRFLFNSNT

[7] = Inhibition of refolded rhodanese (unknown origin) preincubated with Escherichia coli GroEL/GroES for 60 mins by measuring rhodanese enzyme activity followed by compound addition by Fe(SCN)3 dye based spectrometric analysis; set-up: species or system Homo sapiens
E. coli GroEL/ES [8] = target: T2, E. coli GroEL/ES; assay: Inhibition of Escherichia coli GroEL expressed in Escherichia coliDH5alpha/Escherichia coli GroES expressed in Escherichia coli BL21 (DE3) assessed as reduction in GroEL/GroES-mediated denatured pig heart mitochondrial MDH refolding by measuring MDH enzyme activity using sodium mesoxalate as substrate after 20 to 40 mins by spectrometric analysis
[9] = target: T4, Tyrosine-protein phosphatase non-receptor type 5 (Homo sapiens, UniProt P54829); assay: Inhibition of human PTPN5 expressed in Escherichia coli Rosetta 2 (DE3) using pNPP as substrate after 45 mins by spectrophotometric method
T4 sequence (P54829 whole entry): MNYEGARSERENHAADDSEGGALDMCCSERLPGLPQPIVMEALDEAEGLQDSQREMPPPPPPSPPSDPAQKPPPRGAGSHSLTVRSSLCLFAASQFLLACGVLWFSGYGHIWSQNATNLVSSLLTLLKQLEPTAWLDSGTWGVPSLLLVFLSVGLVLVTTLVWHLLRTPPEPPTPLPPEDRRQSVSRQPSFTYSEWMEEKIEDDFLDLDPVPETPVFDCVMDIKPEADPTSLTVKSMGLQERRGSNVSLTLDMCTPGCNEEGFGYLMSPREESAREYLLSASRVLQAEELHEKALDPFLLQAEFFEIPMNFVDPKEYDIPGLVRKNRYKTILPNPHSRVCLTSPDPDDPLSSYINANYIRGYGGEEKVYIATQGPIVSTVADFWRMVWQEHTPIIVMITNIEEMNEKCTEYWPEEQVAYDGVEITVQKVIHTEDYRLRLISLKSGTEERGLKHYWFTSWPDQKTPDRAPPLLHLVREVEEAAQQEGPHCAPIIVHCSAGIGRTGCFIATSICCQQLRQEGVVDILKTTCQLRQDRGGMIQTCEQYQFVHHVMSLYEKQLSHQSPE

[10] = target: T5, Malate dehydrogenase, mitochondrial (Sus scrofa, UniProt P00346); assay: Inhibition of refolded pig heart mitochondrial MDH preincubated with Escherichia coli GroEL/GroES for 45 mins using sodium mesoxalate as substrate followed by compound addition and measured after 20 to 30 mins by spectrometric analysis
T5 sequence (P00346 whole entry): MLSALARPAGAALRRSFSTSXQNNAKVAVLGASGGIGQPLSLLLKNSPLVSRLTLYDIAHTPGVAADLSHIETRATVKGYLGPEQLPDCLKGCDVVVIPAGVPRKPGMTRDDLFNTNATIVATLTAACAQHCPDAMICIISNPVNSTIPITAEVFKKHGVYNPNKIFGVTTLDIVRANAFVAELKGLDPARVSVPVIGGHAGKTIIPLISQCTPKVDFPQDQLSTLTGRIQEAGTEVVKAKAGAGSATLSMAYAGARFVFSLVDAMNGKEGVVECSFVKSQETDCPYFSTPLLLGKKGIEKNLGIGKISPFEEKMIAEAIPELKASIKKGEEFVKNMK

HSP60/HSP10 = HSP60/HSP10 (Homo sapiens, UniProt P10809); assay: Inhibition of human HSP60 expressed in Escherichia coli Rosetta 2(DE3)/human HSP10 expressed in Escherichia coli Rosetta 2(DE3) pLysS cells assessed as reduction in HSP60/HSP10-mediated denatured pig heart mitochondrial MDH refolding by measuring MDH enzyme activity using sodium mesoxalate as substrate after 40 to 60 mins by spectrometric analysis
[11] = Cytotoxicity against human THLE3 cells assessed as reduction in cell viability after 48 hrs by Alamar blue assay; type: cell-based; method in brief: as §1
[12] = target: T6, Phosphotyrosine protein phosphatase (Mycobacterium tuberculosis, UniProt A0A045ISB3); assay: Inhibition of Mycobacterium tuberculosis His-tagged PtpB expressed in Escherichia coli Rosetta 2 (DE3) using pNPP as substrate after 30 mins by spectrophotometric method
T6 sequence (A0A045ISB3 whole entry): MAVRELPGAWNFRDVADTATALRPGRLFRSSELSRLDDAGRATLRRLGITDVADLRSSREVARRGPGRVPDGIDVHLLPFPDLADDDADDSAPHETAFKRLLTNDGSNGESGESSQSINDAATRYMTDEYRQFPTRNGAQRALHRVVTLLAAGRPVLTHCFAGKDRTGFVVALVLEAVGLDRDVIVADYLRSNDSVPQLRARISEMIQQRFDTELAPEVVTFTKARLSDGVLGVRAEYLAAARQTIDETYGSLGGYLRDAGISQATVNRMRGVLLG

HSP60/HSP10, sequence (P10809 whole entry): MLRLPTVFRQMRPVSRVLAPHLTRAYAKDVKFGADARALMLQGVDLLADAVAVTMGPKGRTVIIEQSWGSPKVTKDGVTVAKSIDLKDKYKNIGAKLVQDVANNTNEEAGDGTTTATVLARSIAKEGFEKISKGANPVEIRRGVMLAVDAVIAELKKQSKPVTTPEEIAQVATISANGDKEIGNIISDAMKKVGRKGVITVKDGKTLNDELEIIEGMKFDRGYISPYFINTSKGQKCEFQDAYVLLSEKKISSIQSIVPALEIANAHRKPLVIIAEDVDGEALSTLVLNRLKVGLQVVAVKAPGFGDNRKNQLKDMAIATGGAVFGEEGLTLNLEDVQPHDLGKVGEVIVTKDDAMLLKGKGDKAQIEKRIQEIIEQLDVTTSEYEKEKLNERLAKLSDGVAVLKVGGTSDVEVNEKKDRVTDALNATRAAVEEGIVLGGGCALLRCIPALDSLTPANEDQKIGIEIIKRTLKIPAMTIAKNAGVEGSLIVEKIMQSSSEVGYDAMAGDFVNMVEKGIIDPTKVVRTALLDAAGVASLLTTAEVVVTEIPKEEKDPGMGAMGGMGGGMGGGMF
HSP60/HSP10, sequence (P61604 whole entry, further chain): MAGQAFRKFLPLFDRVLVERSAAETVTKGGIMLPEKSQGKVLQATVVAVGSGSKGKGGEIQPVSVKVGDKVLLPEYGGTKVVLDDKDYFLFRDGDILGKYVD
T2 sequence (P0A6F5 whole entry, looked up): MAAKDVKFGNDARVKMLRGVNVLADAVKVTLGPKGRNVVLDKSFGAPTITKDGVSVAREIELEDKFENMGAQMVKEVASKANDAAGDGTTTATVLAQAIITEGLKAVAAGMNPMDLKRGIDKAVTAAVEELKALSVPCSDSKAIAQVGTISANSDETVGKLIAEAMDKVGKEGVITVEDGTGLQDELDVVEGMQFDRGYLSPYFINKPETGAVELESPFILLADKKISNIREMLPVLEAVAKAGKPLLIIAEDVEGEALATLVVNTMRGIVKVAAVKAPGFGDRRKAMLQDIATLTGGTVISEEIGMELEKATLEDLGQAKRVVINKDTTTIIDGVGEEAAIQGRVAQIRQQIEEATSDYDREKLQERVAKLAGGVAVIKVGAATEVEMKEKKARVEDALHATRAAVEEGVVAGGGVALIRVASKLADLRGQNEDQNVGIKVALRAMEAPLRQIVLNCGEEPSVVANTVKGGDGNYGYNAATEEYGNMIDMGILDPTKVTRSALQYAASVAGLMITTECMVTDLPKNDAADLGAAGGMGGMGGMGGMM

Structure (SMILES)	CC50 at 48 h [1]	IC50 [2]	IC50 (E. coli GroEL/ES [3])	inhibition at 200 µM [4]	EC50 [5]	IC50 [6]	IC50 [7]	IC50 (E. coli GroEL/ES [8])	IC50 [9]	IC50 [10]	IC50 (HSP60/HSP10)	CC50 at 48 h [11]	IC50 [12]
O=S(=O)(Nc1ccc(-c2nc3ccccc3o2)cc1)c1ccccc1C(F)(F)F	> 100 µM	61 µM	166 µM	58%	> 200 µM	44 µM	> 100 µM	75 µM	53 µM	> 63 µM	74 µM	91 µM	58 µM
O=[N+]([O-])c1cc(S(=O)(=O)Nc2ccc(-c3nc4ccccc4o3)cc2)ccc1Cl	85 µM	62 µM	44 µM	52%	193 µM	38 µM	> 100 µM	20 µM	46 µM	> 63 µM	17 µM	24 µM	35 µM
O=S(=O)(Nc1ccc(-c2nc3ccccc3o2)cc1)c1ccc(Cl)s1	> 100 µM	72 µM	156 µM	70%	185 µM	63 µM	> 100 µM	53 µM	64 µM	> 63 µM	31 µM	85 µM	32 µM
O=S(=O)(Nc1ccc(-c2nc3ccccc3o2)cc1)c1cccs1	> 100 µM	> 100 µM	239 µM	68%	> 200 µM	> 100 µM	> 100 µM	> 100 µM	93 µM	> 63 µM	63 µM	98 µM	48 µM
O=S(=O)(Nc1ccc(-c2nc3ccccc3o2)cc1)c1ccc(F)c(C(F)(F)F)c1	82 µM	36 µM	112 µM	77%	> 200 µM	40 µM	> 100 µM	34 µM	43 µM	> 63 µM	28 µM	72 µM	36 µM
O=S(=O)(Nc1ccc2oc(-c3ccccc3)nc2c1)c1ccccc1	46 µM	64 µM	190 µM	76%	105 µM	77 µM	> 100 µM	> 100 µM	42 µM	> 63 µM	> 100 µM	33 µM	87 µM
O=S(=O)(Nc1ccc(-c2nc3ccccc3o2)cc1)c1cccc(C(F)(F)F)c1	> 100 µM	48 µM	170 µM	50%	> 200 µM	44 µM	> 100 µM	53 µM	40 µM	> 63 µM	57 µM	82 µM	49 µM
COc1cccc(S(=O)(=O)Nc2ccc3oc(-c4ccccc4)nc3c2)c1	63 µM	87 µM	220 µM	83%	162 µM	86 µM	> 100 µM	> 100 µM	44 µM	> 63 µM	> 100 µM	37 µM	> 100 µM
O=S(=O)(Nc1ccc2oc(-c3ccccc3)nc2c1)c1ccc(Cl)s1	> 100 µM	72 µM	234 µM	71%	> 200 µM	76 µM	> 100 µM	> 100 µM	44 µM	> 63 µM	70 µM	43 µM	54 µM
C=Cc1ccc(S(=O)(=O)Nc2ccc3oc(-c4ccccc4)nc3c2)cc1	53 µM	46 µM	175 µM	86%	151 µM	45 µM	> 100 µM	> 100 µM	35 µM	> 63 µM	> 100 µM	50 µM	51 µM
O=[N+]([O-])c1cc(S(=O)(=O)Nc2ccc3oc(-c4ccccc4)nc3c2)ccc1Cl	90 µM	40 µM	18 µM	1%	–	35 µM	> 100 µM	16 µM	32 µM	> 63 µM	17 µM	25 µM	33 µM
COc1ccc(Cl)cc1S(=O)(=O)Nc1ccc2oc(-c3ccccc3)nc2c1	74 µM	25 µM	105 µM	0%	–	27 µM	> 100 µM	81 µM	37 µM	> 63 µM	> 100 µM	31 µM	31 µM
COc1ccccc1S(=O)(=O)Nc1ccc2oc(-c3ccccc3)nc2c1	41 µM	34 µM	89 µM	3%	–	37 µM	> 100 µM	85 µM	38 µM	> 63 µM	> 100 µM	29 µM	67 µM

— ChEMBL document CHEMBL4387722
